Data on 1 compound can be found in ChEMBL document CHEMBL4038327, “Inhibitory Kappa B Kinase α (IKKα) Inhibitors That Recapitulate Their Selectivity in Cells against Isoform-Related Biomarkers” (J Med Chem, 2017).

For series [1], the target named is T1, Inhibitor of nuclear factor kappa-B kinase subunit beta (Homo sapiens, UniProt O14920).
T1 sequence (O14920 whole entry): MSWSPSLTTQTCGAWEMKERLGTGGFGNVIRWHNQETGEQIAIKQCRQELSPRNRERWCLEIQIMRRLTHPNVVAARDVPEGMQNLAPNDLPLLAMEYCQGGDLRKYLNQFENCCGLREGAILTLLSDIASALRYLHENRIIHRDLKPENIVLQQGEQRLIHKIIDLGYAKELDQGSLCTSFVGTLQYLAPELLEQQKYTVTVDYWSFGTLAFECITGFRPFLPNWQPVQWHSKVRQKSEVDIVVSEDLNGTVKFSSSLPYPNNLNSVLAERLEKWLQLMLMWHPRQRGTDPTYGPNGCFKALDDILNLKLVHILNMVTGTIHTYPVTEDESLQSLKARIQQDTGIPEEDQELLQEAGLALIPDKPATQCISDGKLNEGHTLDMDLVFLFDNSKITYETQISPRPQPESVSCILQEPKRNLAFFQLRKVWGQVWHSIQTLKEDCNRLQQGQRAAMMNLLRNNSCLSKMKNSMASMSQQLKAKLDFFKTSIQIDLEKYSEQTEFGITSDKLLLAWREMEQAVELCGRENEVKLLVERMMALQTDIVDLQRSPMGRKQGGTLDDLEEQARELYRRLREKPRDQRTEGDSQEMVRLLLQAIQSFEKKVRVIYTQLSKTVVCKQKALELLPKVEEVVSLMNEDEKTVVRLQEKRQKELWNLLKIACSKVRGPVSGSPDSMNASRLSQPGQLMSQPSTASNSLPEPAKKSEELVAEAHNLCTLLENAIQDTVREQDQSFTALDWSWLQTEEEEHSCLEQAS
Kind of series: Inhibition of IKKbeta in human U2OS cells assessed as decrease in TNFalpha induced p65 phosphorylation at ser536 residues at 100 uM preincubated for 1 hr followed by TNFalpha stimulation for 30 mins by Western blot analysis. Type of series: cell-based. The following applies: 0.5 h. In outline: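 U2OS cells were grown in McCoy's 5A medium at 37 °C under 5% CO2 and made quiescent by 24 h serum deprivation. They were then pretreated with compound before agonist stimulation in serum-free medium. Phospho-p100, IκBα levels and phospho-p65 (Ser536) were assessed by Western blot.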

For series [2], the target named is T1, Inhibitor of nuclear factor kappa-B kinase subunit beta. The series is described as follows: Inhibition of recombinant full length human IKKbeta expressed in baculovirus infected sf9 insect cells using biotinylated IkBalpha as substrate after 60 mins by DELFIA. In outline: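 Recombinant IKKβ (37 nM) was incubated with biotinylated IκB-α (Ser32) peptide (0.375 μM) and 40 μM ATP in Tris-HCl pH 7.5 with MgCl2, EDTA, DTT and BSA for 60 min at 30 °C. The reaction was quenched with EDTA and captured on streptavidin. Detection used anti-phospho-IκBα (Ser32/36) mAb plus Eu-anti-mouse IgG, read by time-resolved fluorescence (340/615 nm). Apparent Ki was obtained via Cheng–Prusoff, n=3.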

Series [3] deals with Dual specificity mitogen-activated protein kinase kinase 1 (Homo sapiens) (UniProt Q02750). The series is described as follows: Inhibition of N-terminal GST tagged/C-terminal His6-tagged recombinant full length human Mek1 expressed in Escherichia coli cells at 10 uM relative to control. The method in brief:
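Outsourced commercial kinase panel run at a single concentration, with duplicate assay points.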

Sequence of Dual specificity mitogen-activated protein kinase kinase 1 (Homo sapiens) (Q02750 whole entry): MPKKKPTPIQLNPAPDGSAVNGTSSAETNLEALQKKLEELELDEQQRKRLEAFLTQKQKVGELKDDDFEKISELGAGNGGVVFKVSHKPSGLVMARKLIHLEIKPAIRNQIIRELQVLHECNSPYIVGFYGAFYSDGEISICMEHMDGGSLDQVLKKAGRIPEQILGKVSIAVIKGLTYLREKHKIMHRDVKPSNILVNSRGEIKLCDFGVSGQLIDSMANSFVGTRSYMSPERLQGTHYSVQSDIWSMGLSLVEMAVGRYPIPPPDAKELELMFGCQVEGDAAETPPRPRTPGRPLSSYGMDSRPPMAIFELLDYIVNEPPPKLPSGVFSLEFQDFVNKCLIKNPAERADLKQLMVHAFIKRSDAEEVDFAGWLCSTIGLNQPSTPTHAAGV

On to `N#Cc1c[nH]c2nc(N)nc(-c3ccc(S(N)(=O)=O)cc3)c12`, for which the “inhibition (INH)” value in series [1] is recorded as “Active”. In addition, in series [2], the Ki was 1 µM. The inhibition in series [3] is more than 80%.
